Test results from ChEMBL document CHEMBL5724801, “EUbOPEN Chemogenomics Library - Multiplex” (2024).
Where “and” joins values, the source holds several entries; their conditions need not be identical. Equal entries are not always repeated.

System: Fibroblast
Assay: Multiplex assay against human fibroblast
Assay type: toxicity, cell-based
Outline: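 Cells stained live at seeding with Hoechst33342, BioTracker Green Microtubule Cytoskeleton Dye, MitoTracker Red and Annexin V Alexa Fluor 680 were imaged on a CQ1 microscope at 37°C and 5% CO2 after compound addition. Their classification by CellPathfinder machine-learning gating ran from Hoechst high-intensity objects versus normal cells, to healthy, pyknosed or fragmented nuclei among normal cells, to mitotic or apoptotic among pyknosed cells. Tubulin, mitochondrial-mass and membrane-permeability phenotypes are per cents of healthy-nucleus cells.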

[1] = 12 h, 1 µM, compound concentration 1 uM
[2] = 12 h, 10 µM, compound concentration 10 uM
[3] = 24 h, 1 µM, compound concentration 1 uM
[4] = 24 h, 10 µM, compound concentration 10 uM
[5] = 48 h, 1 µM, compound concentration 1 uM
[6] = 48 h, 10 µM, compound concentration 10 uM

For `N[C@](CC1c2ccccc2Oc2ccccc21)(C(=O)O)[C@H]1C[C@@H]1C(=O)O`, the “Population Apoptotic (%)” value [1] was 44% and 58%, the “Population Fragmented Nuclei (%)” value [1] was 12% and 18% and the “Population Healthy Nuclei (%)” value [1] was 73% and 59%. For the same compound, the “Population Hoechst High Intensity Objects (%)” value [1] was 4% and 1%, the “Population Membrane Permeable-Phenotype (%)” value [1] was 0% and 7% and the “Population Mitochondria Different-Phenotype (%)” value [1] was 1%. For the same compound, the “Population Mitotic Cells (%)” value [1] was 56% and 41%, the “Population Normal (%)” value [1] was 95% and 98% and the “Population Pyknosed Nuclei (%)” value [1] was 13% and 21%. The “Population Tubulin-Different-Phenotype (%)” value [1] was 27% and 37%, the “Total Cell Count” value [1] was 189 and 113 and the “Population Apoptotic (%)” value [2] was 50% and 26%. For the same compound, the “Population Fragmented Nuclei (%)” value [2] was 13% and 20%, the “Population Healthy Nuclei (%)” value [2] was 66% and 59% and the “Population Hoechst High Intensity Objects (%)” value [2] was 1% and 7%. The “Population Membrane Permeable-Phenotype (%)” value [2] was 2% and 0%, the “Population Mitochondria Different-Phenotype (%)” value [2] was 2% and 7% and the “Population Mitotic Cells (%)” value [2] was 50% and 73%. The “Population Normal (%)” value [2] was 98% and 92%, the “Population Pyknosed Nuclei (%)” value [2] was 20% and the “Population Tubulin-Different-Phenotype (%)” value [2] was 22% and 33%. For the same compound, the “Total Cell Count” value [2] was 203 and 119, the “Population Apoptotic (%)” value [3] was 68% and 33% and the “Population Fragmented Nuclei (%)” value [3] was 12% and 27%. For the same compound, the “Population Healthy Nuclei (%)” value [3] was 73% and 49%, the “Population Hoechst High Intensity Objects (%)” value [3] was 2% and 4% and the “Population Membrane Permeable-Phenotype (%)” value [3] was 2% and 6%. The “Population Mitochondria Different-Phenotype (%)” value [3] was 2% and 1%, the “Population Mitotic Cells (%)” value [3] was 32% and 66% and the “Population Normal (%)” value [3] was 97% and 95%. The “Population Pyknosed Nuclei (%)” value [3] was 13% and 22%, the “Population Tubulin-Different-Phenotype (%)” value [3] was 25% and 44% and the “Total Cell Count” value [3] was 183 and 123. The “Population Apoptotic (%)” value [4] was 57% and 35%, the “Population Fragmented Nuclei (%)” value [4] was 10% and 18% and the “Population Healthy Nuclei (%)” value [4] was 68% and 66%. The “Population Hoechst High Intensity Objects (%)” value [4] was 1% and 2%, the “Population Membrane Permeable-Phenotype (%)” value [4] was 1% and the “Population Mitochondria Different-Phenotype (%)” value [4] was 3% and 4%. The “Population Mitotic Cells (%)” value [4] was 42% and 64%, the “Population Normal (%)” value [4] was 98% and 97% and the “Population Pyknosed Nuclei (%)” value [4] was 20% and 15%. For the same compound, the “Population Tubulin-Different-Phenotype (%)” value [4] was 30% and 34%, the “Total Cell Count” value [4] was 193 and 113 and the “Population Apoptotic (%)” value [5] was 62% and 23%. For the same compound, the “Population Fragmented Nuclei (%)” value [5] was 17% and 36%, the “Population Healthy Nuclei (%)” value [5] was 68% and 48% and the “Population Hoechst High Intensity Objects (%)” value [5] was 2% and 8%. For the same compound, the “Population Membrane Permeable-Phenotype (%)” value [5] was 0% and 9%, the “Population Mitochondria Different-Phenotype (%)” value [5] was 2% and 5% and the “Population Mitotic Cells (%)” value [5] was 37% and 76%. The “Population Normal (%)” value [5] was 97% and 91%, the “Population Pyknosed Nuclei (%)” value [5] was 14% and the “Population Tubulin-Different-Phenotype (%)” value [5] was 26% and 65%. The “Total Cell Count” value [5] was 189 and 125, the “Population Apoptotic (%)” value [6] was 45% and 27% and the “Population Fragmented Nuclei (%)” value [6] was 14% and 27%. The “Population Healthy Nuclei (%)” value [6] was 68% and 63%, the “Population Hoechst High Intensity Objects (%)” value [6] was 5% and 3% and the “Population Membrane Permeable-Phenotype (%)” value [6] was 1% and 2%. For the same compound, the “Population Mitochondria Different-Phenotype (%)” value [6] was 2%, the “Population Mitotic Cells (%)” value [6] was 54% and 72% and the “Population Normal (%)” value [6] was 94% and 96%. For the same compound, the “Population Pyknosed Nuclei (%)” value [6] was 16% and 9%, the “Population Tubulin-Different-Phenotype (%)” value [6] was 32% and 28% and the “Total Cell Count” value [6] was 198 and 115.

With `CSc1ccccc1N1CCN(CCCCCC(=O)NC2CCCc3ccccc32)CC1.Cl` (stereo not given) the “Population Apoptotic (%)” value [1] was 37% and 50%, the “Population Fragmented Nuclei (%)” value [1] was 26% and 32% and the “Population Healthy Nuclei (%)” value [1] was 49% and 41%. For the same compound, the “Population Hoechst High Intensity Objects (%)” value [1] was 6% and 2%, the “Population Membrane Permeable-Phenotype (%)” value [1] was 1% and 9% and the “Population Mitochondria Different-Phenotype (%)” value [1] was 15% and 7%. For the same compound, the “Population Mitotic Cells (%)” value [1] was 62% and 50%, the “Population Normal (%)” value [1] was 93% and 97% and the “Population Pyknosed Nuclei (%)” value [1] was 24% and 25%. For the same compound, the “Population Tubulin-Different-Phenotype (%)” value [1] was 65% and 74%, the “Total Cell Count” value [1] was 126 and 135 and the “Population Apoptotic (%)” value [2] was 58% and 66%. For the same compound, the “Population Fragmented Nuclei (%)” value [2] was 25% and 34%, the “Population Healthy Nuclei (%)” value [2] was 57% and 50% and the “Population Hoechst High Intensity Objects (%)” value [2] was 5%. For the same compound, the “Population Membrane Permeable-Phenotype (%)” value [2] was 0%, the “Population Mitochondria Different-Phenotype (%)” value [2] was 78% and 36% and the “Population Mitotic Cells (%)” value [2] was 41% and 33%. For the same compound, the “Population Normal (%)” value [2] was 94%, the “Population Pyknosed Nuclei (%)” value [2] was 17% and 14% and the “Population Tubulin-Different-Phenotype (%)” value [2] was 95% and 92%. The “Total Cell Count” value [2] was 220 and 242, the “Population Apoptotic (%)” value [3] was 52% and 37% and the “Population Fragmented Nuclei (%)” value [3] was 29% and 33%. For the same compound, the “Population Healthy Nuclei (%)” value [3] was 52% and 43%, the “Population Hoechst High Intensity Objects (%)” value [3] was 6% and 3% and the “Population Membrane Permeable-Phenotype (%)” value [3] was 0% and 3%. The “Population Mitochondria Different-Phenotype (%)” value [3] was 21% and 11%, the “Population Mitotic Cells (%)” value [3] was 47% and 62% and the “Population Normal (%)” value [3] was 93% and 96%. The “Population Pyknosed Nuclei (%)” value [3] was 18% and 23%, the “Population Tubulin-Different-Phenotype (%)” value [3] was 40% and 64% and the “Total Cell Count” value [3] was 133 and 130. The “Population Apoptotic (%)” value [4] was 90% and 66%, the “Population Fragmented Nuclei (%)” value [4] was 22% and 33% and the “Population Healthy Nuclei (%)” value [4] was 66% and 56%. The “Population Hoechst High Intensity Objects (%)” value [4] was 7% and 3%, the “Population Membrane Permeable-Phenotype (%)” value [4] was 0% and the “Population Mitochondria Different-Phenotype (%)” value [4] was 81% and 51%. The “Population Normal (%)” value [4] was 92% and 96%, the “Population Pyknosed Nuclei (%)” value [4] was 11% and 9% and the “Population Tubulin-Different-Phenotype (%)” value [4] was 98% and 90%. The “Total Cell Count” value [4] was 211 and 258, the “Population Apoptotic (%)” value [5] was 61% and 44% and the “Population Fragmented Nuclei (%)” value [5] was 26% and 33%. For the same compound, the “Population Healthy Nuclei (%)” value [5] was 56% and 45%, the “Population Hoechst High Intensity Objects (%)” value [5] was 6% and 1% and the “Population Membrane Permeable-Phenotype (%)” value [5] was 2% and 0%. The “Population Mitochondria Different-Phenotype (%)” value [5] was 17% and 12%, the “Population Mitotic Cells (%)” value [5] was 38% and 56% and the “Population Normal (%)” value [5] was 93% and 98%. For the same compound, the “Population Pyknosed Nuclei (%)” value [5] was 17% and 20%, the “Population Tubulin-Different-Phenotype (%)” value [5] was 69% and 64% and the “Total Cell Count” value [5] was 132 and 124. For the same compound, the “Population Apoptotic (%)” value [6] was 91% and 68%, the “Population Fragmented Nuclei (%)” value [6] was 25% and 38% and the “Population Healthy Nuclei (%)” value [6] was 61% and 53%. The “Population Hoechst High Intensity Objects (%)” value [6] was 8% and 4%, the “Population Membrane Permeable-Phenotype (%)” value [6] was 0% and 2% and the “Population Mitochondria Different-Phenotype (%)” value [6] was 82% and 33%. For the same compound, the “Population Normal (%)” value [6] was 91% and 95%, the “Population Pyknosed Nuclei (%)” value [6] was 12% and 8% and the “Population Tubulin-Different-Phenotype (%)” value [6] was 97% and 83%. The “Total Cell Count” value [6] was 195 and 281.
